Data published in ChEMBL document CHEMBL1124365, “3-Quaternary ammonium 1-carba-1-dethiacephems” (J Med Chem, 1989).
Values after ≈ are worked out from the molar mass of the structure shown.

Assays:
[1] = Half-life was evaluated for pharmacokinetic data in rats; assay type: ADME, organism-based; conditions: rat, in vivo
In short: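 Male Sprague-Dawley rats, single 20 mg/kg intravenous dose in saline via indwelling jugular vein cannula; serial blood sampling from the same cannula over 4 h. Plasma levels measured by agar well diffusion bioassay with E. coli ATCC 4157 (detection limit ≤0.80 µg/mL). Half-life calculated as 0.693/β, β being the terminal slope of the plasma concentration–time curve.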

Escherichia coli [2] = assay: Minimal inhibitory activity against the Escherichia coli (EC14); assay type: functional
In short: (§1)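 Agar dilution: compounds diluted in 0.1 M phosphate buffer pH 7.0, incorporated into Mueller-Hinton agar with 1% Bacto-Supplement C at 50 °C. Overnight cultures diluted to ~1×10^4 cells/µL, 1 µL spotted onto plates; incubated overnight at 35 °C in ambient air. MIC = lowest concentration preventing visible growth.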

Escherichia coli [3] = assay: Minimal inhibitory activity against the E. coli(TEM beta lactamase containing); assay type: functional; in short: as §1
Enterobacter cloacae [4] = assay: Minimal inhibitory activity against the Enterobacter cloacae (265A beta lactamase containing); assay type: functional; in short: as §1
Haemophilus influenzae = assay: Minimal inhibitory activity against the Haemophilus influenzae (C.L); assay type: functional; in short: as §1
Klebsiella [5] = assay: Minimal inhibitory activity against the Klebsiella(KAE beta lactamase containing); assay type: functional; in short: as §1
Klebsiella [6] = assay: Minimal inhibitory activity against the Klebsiella (X26); assay type: functional; in short: as §1
Morganella morganii = assay: Minimal inhibitory activity against the Proteus morganii (PR15); assay type: functional; in short: as §1
Pseudomonas aeruginosa = assay: Minimal inhibitory activity against the Pseudomonas aeruginosa (X528); assay type: functional; in short: as §1
Rattus norvegicus = species on record: Rattus norvegicus; assay: Urinary recovery was evaluated for pharmacokinetic data in rats; assay type: organism-based; conditions: Urine
In short: (§2)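 Male Sprague-Dawley rats given 20 mg/kg IV in saline via indwelling jugular vein cannula; serial blood sampling through cannula, plasma and urine collected over 4 h. Drug levels by agar well diffusion bioassay with E. coli ATCC 4157 (detection limit ≤0.80 μg/mL). Half-life = 0.693/β from terminal plasma slope; urinary recovery as percent of administered dose.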

Salmonella = assay: Minimal inhibitory activity against the Salmonella (X514); assay type: functional; in short: as §1
[7] = test system: Staphylococcus epidermidis; assay: Minimal inhibitory activity against the Staphylococcus epidermidis (222); assay type: functional; in short: as §1
Staphylococcus aureus = assay: Minimal inhibitory activity against the Staphylococcus aureus (X1.1); assay type: functional; in short: as §1
Streptococcus pneumoniae = assay: Minimal inhibitory activity against the Streptococcus pneumoniae (PARK); assay type: functional; in short: as §1
Streptococcus pyogenes = assay: Minimal inhibitory activity against the Streptococcus pyogenes (C203); assay type: functional; in short: as §1
[8] = Half-life was evaluated for pharmacokinetic data in rats.; assay type: ADME, organism-based; conditions: rat, in vivo; in short: as §2
Enterobacter cloacae [9] = assay: Truncation of the zone of inhibition was graded for Enterobacter cloacae EB17 on a 30 ug disk of test compound; assay type: functional
In short: (§3)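 Cefoxitin disk approximation: Mueller-Hinton agar swab-inoculated with ~1×10^8 cells/mL of inducible Enterobacter strains; 30 µg test-compound disks plus 30 µg cefoxitin disks placed ~15 mm from their edge. Overnight at 35 °C in ambient air; truncation of inhibition zone on cefoxitin-proximal side graded as a measure of induced β-lactamase effect.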

Enterobacter cloacae [10] = assay: Truncation of the zone of inhibition was graded for Enterobacter cloacae EB5 on a 30 ug disk of test compound; assay type: functional; in short: as §3
Enterobacter cloacae [11] = assay: Truncation of the zone of inhibition was graded for Enterobacter cloacae EB57 on a 30 ug disk of test compound; assay type: functional; in short: as §3
Enterobacter cloacae [12] = assay: Minimal inhibitory activity against the Enterobacter cloacae (EB5); assay type: functional; in short: as §1
Providencia rettgeri = assay: Minimal inhibitory activity against the Proteus rettgeri (C24); assay type: functional; in short: as §1

Row | SMILES | MIC (Escherichia coli [2]) | MIC (Escherichia coli [3]) | MIC (Enterobacter cloacae [4]) | MIC (Haemophilus influenzae) | MIC (Klebsiella [5]) | MIC (Klebsiella [6]) | MIC (Morganella morganii) | MIC (Pseudomonas aeruginosa) | Recovery (Rattus norvegicus) | MIC (Salmonella) | MIC [7] | MIC (Staphylococcus aureus) | MIC (Streptococcus pneumoniae) | MIC (Streptococcus pyogenes) | Zone diameter (Enterobacter cloacae [9]) | Zone diameter (Enterobacter cloacae [10]) | Zone diameter (Enterobacter cloacae [11]) | MIC (Enterobacter cloacae [12]) | MIC (Providencia rettgeri) | also measured
1 | CC(C)(O/N=C(\C(=O)N[C@@H]1C(=O)N2C(C(=O)[O-])=C(C[n+]3ccccc3)CS[C@H]12)c1csc(N)n1)C(=O)O [CEFTAZIDIME] | 0.06 µg/mL (≈ 0.11 µM) | 0.125 µg/mL (≈ 0.229 µM) | 32 µg/mL (≈ 58.5 µM) | 0.06 µg/mL (≈ 0.11 µM) | 0.5 µg/mL (≈ 0.915 µM) | 0.06 µg/mL (≈ 0.11 µM) | 0.5 µg/mL (≈ 0.915 µM) | 2 µg/mL (≈ 3.66 µM) | 100% | 0.125 µg/mL (≈ 0.229 µM) | 16 µg/mL (≈ 29.3 µM) | 8 µg/mL (≈ 14.6 µM) | 0.06 µg/mL (≈ 0.11 µM) | 0.06 µg/mL (≈ 0.11 µM) |  |  |  |  |  | half-life [1]: 22.9 min
2 | CO/N=C(\C(=O)N[C@@H]1C(=O)N2C(C(=O)[O-])=C([n+]3ccccc3)CC[C@H]12)c1csc(N)n1 | 0.06 µg/mL (≈ 0.136 µM) | 0.06 µg/mL (≈ 0.136 µM) | 2 µg/mL (≈ 4.52 µM) | 0.5 µg/mL (≈ 1.13 µM) | 8 µg/mL (≈ 18.1 µM) | 0.03 µg/mL (≈ 0.0678 µM) | 0.25 µg/mL (≈ 0.565 µM) | 128 µg/mL (≈ 289 µM) | 82.6% | 0.03 µg/mL (≈ 0.0678 µM) | 8 µg/mL (≈ 18.1 µM) | 4 µg/mL (≈ 9.04 µM) | 0.03 µg/mL (≈ 0.0678 µM) | 0.03 µg/mL (≈ 0.0678 µM) | 30 mm | 30 mm | 31 mm | 0.125 µg/mL (≈ 0.283 µM) | 0.5 µg/mL (≈ 1.13 µM) | half-life [8]: 21.2 min
3 | CO/N=C(\C(=O)N[C@@H]1C(=O)N2C(C(=O)[O-])=C([n+]3ccc(C)c(C)c3)CC[C@H]12)c1csc(N)n1 | 0.06 µg/mL (≈ 0.128 µM) | 0.06 µg/mL (≈ 0.128 µM) | 0.25 µg/mL (≈ 0.531 µM) | 0.25 µg/mL (≈ 0.531 µM) | 4 µg/mL (≈ 8.5 µM) | 0.06 µg/mL (≈ 0.128 µM) | 0.125 µg/mL (≈ 0.266 µM) | 128 µg/mL (≈ 272 µM) |  | 0.03 µg/mL (≈ 0.0638 µM) | 4 µg/mL (≈ 8.5 µM) | 2 µg/mL (≈ 4.25 µM) | 0.015 µg/mL (≈ 0.0319 µM) | 0.03 µg/mL (≈ 0.0638 µM) | 30 mm | 30 mm | 31 mm | 0.125 µg/mL (≈ 0.266 µM) | 0.06 µg/mL (≈ 0.128 µM) | 
4 | CO/N=C(\C(=O)N[C@@H]1C(=O)N2C(C(=O)[O-])=C(C[n+]3ccccc3)CS[C@H]12)c1csc(N)n1 |  |  |  |  |  |  |  |  |  |  |  |  |  |  | 30 mm | 30 mm | 30 mm |  |  | 
5 | CO/N=C(\C(=O)N[C@@H]1C(=O)N2C(C(=O)[O-])=C([n+]3ccc4c(c3)ncn4C)CC[C@H]12)c1csc(N)n1 | 0.06 µg/mL (≈ 0.121 µM) | 0.5 µg/mL (≈ 1.01 µM) | 1 µg/mL (≈ 2.01 µM) | 0.5 µg/mL (≈ 1.01 µM) | 4 µg/mL (≈ 8.06 µM) | 0.06 µg/mL (≈ 0.121 µM) | 0.5 µg/mL (≈ 1.01 µM) | 128 µg/mL (≈ 258 µM) |  | 0.06 µg/mL (≈ 0.121 µM) | 8 µg/mL (≈ 16.1 µM) | 4 µg/mL (≈ 8.06 µM) | 0.06 µg/mL (≈ 0.121 µM) | 0.06 µg/mL (≈ 0.121 µM) |  |  |  | 0.125 µg/mL (≈ 0.252 µM) | 0.25 µg/mL (≈ 0.504 µM) | 
